ChEMBL document CHEMBL1949638, “4'-bromo-5,6,7-trimethoxyflavone represses lipopolysaccharide-induced iNOS and COX-2 expressions by suppressing the NF-κB signaling pathway in RAW 264.7 macrophages” (Bioorg Med Chem Lett, 2012)
One block for each molecule: values may come before it. Active and inactive are the calls of the source. The calls are words filed in the database; no cut-off is given here.

What was measured:
[1] = system: RAW264.7; assay: Inhibition of NF-kappaB in mouse RAW264.7 cells co-transfected with piNOS-luc reporter with pRL-TK-luc assessed as inhibition of LPS-induced iNOS expression pretreated for 1 hr before LPS challenge by luciferase assay; format: cell-based
Outline: (§1)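 Cells transiently co-transfected with the piNOS-luc or pCOX-2-luc reporter plus pRL-TK-luc, then pretreated 1 h with 6.25, 12.5 or 25 μM before LPS. Luciferase activity read on a luminometer. Means ± SDs of three independent experiments.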

[2] = system: RAW264.7; assay: Inhibition of NF-kappaB in mouse RAW264.7 cells assessed as reduction of LPS-induced TNFalpha release at 6.25 to 25 uM pretreated for 1 hr before LPS challenge and measured after 24 hrs post LPS challenge by EIA; format: cell-based
Outline: (§2)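 Compound at 6.25, 12.5 or 25 μM given 1 h ahead of LPS 1 μg/ml, then 24 h incubation. TNF-α, IL-6 and IL-1β in culture medium quantified by EIA kits. Means ± SDs of three independent experiments.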

[3] = system: RAW264.7; assay: Inhibition of NF-kappaB in mouse RAW264.7 cells assessed as suppression of LPS-induced iNOS mRNA level at 6.25 to 25 uM after 4 hrs by quantitative RT-PCR analysis; format: cell-based
Outline: (§3)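 Total RNA taken from cells exposed to LPS 1 μg/ml with or without 6.25, 12.5 or 25 μM compound for 4 h. Steady-state iNOS and COX-2 mRNA measured by qRT-PCR and expressed as a ratio to β-actin. Means ± SDs, n=3 independent experiments. ANOVA with Dunnett's test.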

[4] = system: RAW264.7; assay: Inhibition of NF-kappaB in mouse RAW264.7 cells assessed as suppression of LPS-induced COX2 mRNA level at 6.25 to 25 uM after 4 hrs by quantitative RT-PCR analysis; format: cell-based; outline: as §3
[5] = system: RAW264.7; assay: Antiinflammatory activity against mouse RAW264.7 cells assessed as inhibition of LPS-induced PGE2 production at 25 uM by EIA; format: functional
[6] = system: RAW264.7; assay: Inhibition of NF-kappaB in mouse RAW264.7 cells assessed as reduction of LPS-induced IL1beta release at 6.25 to 25 uM pretreated for 1 hr before LPS challenge and measured after 24 hrs post LPS challenge by EIA; format: cell-based; outline: as §2
[7] = system: RAW264.7; assay: Cytotoxicity against mouse RAW264.7 cells assessed as effect on cell viability up to 50 uM after 24 hrs; format: cell-based; conditions: raw264.7, 24 h
Outline: (§4)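 RAW 264.7 viability checked after 24 h exposure to compounds up to 50 µM, with and without LPS.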

[8] = system: RAW264.7; assay: Inhibition of NF-kappaB in mouse RAW264.7 cells assessed as reduction of LPS-induced IL6 mRNA expression at 6.25 to 25 uM after 4 hrs by quantitative RT-PCR analysis; format: cell-based
Outline: (§5)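 RNA prepared after 4 h of LPS 1 μg/ml stimulation with or without 6.25–25 μM compound. TNF-α, IL-6 and IL-1β transcripts quantified by qRT-PCR and normalised to β-actin. Three independent experiments.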

[9] = system: RAW264.7; assay: Inhibition of NF-kappaB in mouse RAW264.7 cells assessed as reduction of LPS-induced IL1beta mRNA expression at 6.25 to 25 uM after 4 hrs by quantitative RT-PCR analysis; format: cell-based; outline: as §5
[10] = system: Peritoneal macrophage cell; assay: Antiinflammatory activity against thioglycolate-stimulated C57BL/6 mouse peritoneal macrophages assessed as inhibition of LPS-induced PGE2 production by EIA; format: functional, cell-based
[11] = system: RAW264.7; assay: Inhibition of NF-kappaB activation in LPS-stimulated mouse RAW264.7 cells assessed as blockage of IkappaBalpha phosphorylation pretreated at 6.25 to 25 uM for 1 hr before LPS challenge measured after 15 to 60 mins post challenge by Western blotting; format: cell-based
Outline: (§6)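 Pretreatment 1 h at 6.25, 12.5 or 25 μM, then LPS 1 μg/ml for 15 min or 1 h. Cytosolic extracts immunoblotted for phospho-IκBα and IκBα, with β-actin as loading control. Blots representative of three experiments.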

[12] = system: RAW264.7; assay: Cytotoxicity against mouse RAW264.7 cells; format: cell-based
[13] = system: RAW264.7; assay: Antiinflammatory activity against mouse RAW264.7 cells assessed as inhibition of LPS-induced PGE2 production by EIA; format: functional, cell-based
[14] = system: RAW264.7; assay: Inhibition of NF-kappaB in mouse RAW264.7 cells co-transfected with pCOX-2-luc reporter with pRL-TK-luc assessed as inhibition of LPS-induced COX2 expression pretreated for 1 hr before LPS challenge by luciferase assay; format: cell-based; outline: as §1
[15] = system: RAW264.7; assay: Cytotoxicity against mouse LPS-stimulated RAW264.7 cells assessed as effect on cell viability up to 50 uM after 24 hrs; format: cell-based; conditions: raw264.7, 24 h; outline: as §4
[16] = system: RAW264.7; assay: Antiinflammatory activity against mouse RAW264.7 cells assessed as inhibition of LPS-induced NO production preincubated for 1 hr before LPS challenge measured after 24 hrs by Griess method; format: functional, cell-based
Outline: (§7)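 Pretreatment with test agent for 1 h, then LPS 1 μg/ml for 24 h; nitrite in culture medium measured by Griess assay. IC50 derived; means ± SDs of three independent experiments. L-NIL 10 μM served as reference NO inhibitor.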

[17] = system: RAW264.7; assay: Inhibition of NF-kappaB in mouse RAW264.7 cells assessed as reduction of LPS-induced TNFalpha mRNA expression at 6.25 to 25 uM after 4 hrs by quantitative RT-PCR analysis; format: cell-based; outline: as §5
[18] = system: RAW264.7; assay: Antiinflammatory activity against mouse RAW264.7 cells assessed as inhibition of LPS-induced NO production at 25 uM preincubated for 1 hr before LPS challenge measured after 24 hrs by Griess method; format: functional; outline: as §7
[19] = system: RAW264.7; assay: Inhibition of NF-kappaB in mouse RAW264.7 cells assessed as inhibition of LPS-induced expression of COX2 preincubated 1 hr before LPS challenge measured after 24 hrs by Western blot analysis; format: cell-based
Outline: (§8)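 1 h pretreatment at 6.25, 12.5 or 25 μM, then LPS 1 μg/ml for 24 h. Controls had neither LPS nor compound. 30 μg total protein run on SDS–PAGE, blotted to nitrocellulose, probed with iNOS- and COX-2-specific antibodies. Blots representative of three experiments.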

[20] = system: RAW264.7; assay: Inhibition of NF-kappaB in mouse RAW264.7 cells assessed as reduction of LPS-induced IL6 release at 6.25 to 25 uM pretreated for 1 hr before LPS challenge and measured after 24 hrs post LPS challenge by EIA; format: cell-based; outline: as §2
[21] = system: Peritoneal macrophage cell; assay: Antiinflammatory activity against thioglycolate-stimulated C57BL/6 mouse peritoneal macrophages assessed as inhibition of LPS-induced NO production preincubated for 1 hr before LPS challenge measured after 24 hrs by Griess method; format: functional, cell-based
Outline: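 Peritoneal macrophages harvested from thioglycolate-injected C57BL/6 mice. Test agent 6.25, 12.5 or 25 μM added 1 h before LPS 1 μg/ml, with 24 h incubation. NO in the medium measured by Griess assay. Three independent experiments, means ± SDs.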

[22] = system: RAW264.7; assay: Inhibition of NF-kappaB activation in mouse LPS-stimulated RAW264.7 cells co-transfected with pNF-KappaB-luc reporter and pRL-TK-luc pretreated for 1 hr before LPS challenge measured after 1 hr post challenge by luciferase assay; format: cell-based
Outline: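 Cells co-transfected with pNF-κB-luc and pRL-TK-luc, pretreated 1 h with 6.25, 12.5 or 25 μM, then given LPS 1 μg/ml for another 1 h. Luciferase activity measured by luminometer. Three independent experiments.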

[23] = system: RAW264.7; assay: Inhibition of NF-kappaB activation in LPS-stimulated mouse RAW264.7 cells assessed as blockage of IkappaBalpha degradation pretreated at 6.25 to 25 uM for 1 hr before LPS challenge measured after 15 to 60 mins post challenge by Western blotting; format: cell-based; outline: as §6
[24] = system: RAW264.7; assay: Inhibition of NF-kappaB in mouse RAW264.7 cells assessed as inhibition of LPS-induced iNOS expression preincubated 1 hr before LPS challenge measured after 24 hrs by Western blot analysis; format: cell-based; outline: as §8
[25] = target: Transcription factor p65 (Mus musculus) (UniProt Q04207); assay: Inhibition of NF-kappaB p65 subunit nuclear translocation in LPS-induced mouse RAW264.7 cells pretreated for 1 hr before LPS challenge measured after 15 min or 1 hr post challenge by Western blot analysis
[26] = system: RAW264.7; assay: Antiinflammatory activity against mouse RAW264.7 cells assessed as inhibition of LPS-induced NO production at <16.73 uM preincubated for 1 hr before LPS challenge measured after 24 hrs by Griess method; format: functional, cell-based

Chain of Transcription factor p65 (Mus musculus) (Q04207 whole entry): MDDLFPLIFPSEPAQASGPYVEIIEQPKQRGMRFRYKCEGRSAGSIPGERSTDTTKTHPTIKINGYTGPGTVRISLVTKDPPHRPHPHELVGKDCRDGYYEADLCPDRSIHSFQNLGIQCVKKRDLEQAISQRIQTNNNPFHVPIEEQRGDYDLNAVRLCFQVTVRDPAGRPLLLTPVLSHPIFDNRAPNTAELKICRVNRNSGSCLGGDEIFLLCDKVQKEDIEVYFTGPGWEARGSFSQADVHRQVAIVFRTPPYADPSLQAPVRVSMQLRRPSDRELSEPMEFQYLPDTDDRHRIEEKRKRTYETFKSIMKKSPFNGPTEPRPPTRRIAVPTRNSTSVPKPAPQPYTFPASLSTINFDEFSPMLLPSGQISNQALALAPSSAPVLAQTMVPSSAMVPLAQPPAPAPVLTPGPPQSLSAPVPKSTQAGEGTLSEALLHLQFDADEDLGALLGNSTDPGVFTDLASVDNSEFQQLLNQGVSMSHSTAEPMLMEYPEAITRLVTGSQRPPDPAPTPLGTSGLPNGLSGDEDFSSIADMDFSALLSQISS

- IC50 [13]: 11 µM
- IC50 [16]: 14.2 µM
- inhibition [25]: Dose-dependent effect
Structure (SMILES): COc1cc2oc(-c3ccc(Br)cc3)cc(=O)c2c(OC)c1OC
- inhibition [1]: Dose-dependent effect
- inhibition [2]: Active
- inhibition [3]: Active
- inhibition [4]: Active
- inhibition at 25 µM [5]: 89.6%
- inhibition [6]: Active
- Activity [7]: Non-toxic
- inhibition [8]: Active
- inhibition [9]: Active
- inhibition [10]: Dose-dependent effect
- inhibition [11]: Active
- IC50 [12]: 69.9 µM
- inhibition [13]: Dose-dependent effect
- inhibition [14]: Dose-dependent effect
- Activity [15]: Non-toxic
- inhibition [16]: Dose-dependent effect
- inhibition [17]: Active
- inhibition at 25 µM [18]: 89.6%
- inhibition [19]: Dose-dependent effect
- inhibition [20]: Active
- inhibition [21]: Dose-dependent effect
- inhibition [22]: Dose-dependent effect
- inhibition [23]: Active
- inhibition [24]: Dose-dependent effect

Structure (SMILES): COc1cc2oc(-c3ccc([N+](=O)[O-])cc3)cc(=O)c2c(OC)c1OC
- inhibition at 25 µM [5]: 84.4%
- Activity [7]: Non-toxic
- IC50 [12]: > 100 µM
- Activity [15]: Non-toxic
- inhibition at 25 µM [18]: 17.4%

Structure (SMILES): Nc1ccc(-c2cc(=O)c3c(O)c(O)c(O)cc3o2)cc1
- inhibition at 25 µM [5]: 83.1%
- Activity [7]: Non-toxic
- IC50 [12]: 94.1 µM
- Activity [15]: Non-toxic
- inhibition at 25 µM [18]: 6.98%

Structure (SMILES): COc1c(O)cc2oc(-c3ccccc3)cc(=O)c2c1O [OROXYLIN A]
- IC50 [12]: 16.7 µM
- inhibition at 25 µM [18]: 12.4%
- Activity [26]: inactive

Structure (SMILES): O=c1cc(-c2ccc(Br)cc2)oc2cc(O)c(O)c(O)c12
- inhibition at 25 µM [5]: 29.9%
- Activity [7]: Non-toxic
- IC50 [12]: 57.1 µM
- Activity [15]: Non-toxic
- inhibition at 25 µM [18]: 27%

Structure (SMILES): O=c1cc(-c2ccccc2)oc2cc(O)c(O)c(O)c12 [BAICALEIN]
- inhibition at 25 µM [5]: 60.9%
- IC50 [12]: > 100 µM
- inhibition at 25 µM [18]: 11.1%

Structure (SMILES): O=c1cc(-c2ccc([N+](=O)[O-])cc2)oc2cc(O)c(O)c(O)c12
- inhibition at 25 µM [5]: 29.9%
- Activity [7]: Non-toxic
- IC50 [12]: > 100 µM
- Activity [15]: Non-toxic
- inhibition at 25 µM [18]: 7.65%

Structure (SMILES): COc1cc2oc(-c3ccccc3)cc(=O)c2c(OC)c1OC [BAICALEIN TRIMETHYL ETHER]
- inhibition at 25 µM [5]: 42.2%
- Activity [7]: Non-toxic
- IC50 [12]: > 100 µM
- Activity [15]: Non-toxic
- inhibition at 25 µM [18]: 12.1%

Structure (SMILES): COc1cc2oc(-c3ccc(N)cc3)cc(=O)c2c(OC)c1OC
- inhibition at 25 µM [5]: 69.5%
- Activity [7]: Non-toxic
- IC50 [12]: > 100 µM
- Activity [15]: Non-toxic
- inhibition at 25 µM [18]: 23.1%
